# Tests used:
# HL-60 = experiment: Cytotoxicity against human HL60 cells after 2 days; type: functional, cell-based; conditions: HL-60, 48 h
# Method in brief: (§1)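 Cells grown per supplier's instructions, seeded at 2-4 × 10^4 per well and incubated overnight in medium with 10% FBS, 5% CO2, 37 °C. Day 2: medium replaced with graded compound concentrations from DMSO stock (20 mM). Day 4: CCK-8 added for 4 h, absorbance read at 450 nm. Three experiments, each in triplicate, mean ± S.D.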
# HCT-15 = experiment: Cytotoxicity against human HCT15 cells after 2 days; type: functional, cell-based; conditions: HCT-15, 48 h; method in brief: as §1
# DU-145 = experiment: Cytotoxicity against human DU145 cells after 2 days; type: functional, cell-based; conditions: DU-145, 48 h; method in brief: as §1
# HeLa = experiment: Cytotoxicity against human HeLa cells after 2 days; type: functional, cell-based; conditions: 48 h; method in brief: as §1
# MDA-MB-231 = experiment: Cytotoxicity against human MDA-MB-231 cells after 2 days; type: functional; method in brief: as §1
# [1] = biological target: DNA topoisomerase 2-alpha (Homo sapiens) (UniProt P11388); experiment: Inhibition of human DNA topoisomerase 2 alpha assessed as inhibition of supercoiled pBR322 DNA relaxation at 100 uM after 30 mins by gel electrophoresis
# DNA topoisomerase 2-alpha (Homo sapiens), sequence (P11388 whole entry): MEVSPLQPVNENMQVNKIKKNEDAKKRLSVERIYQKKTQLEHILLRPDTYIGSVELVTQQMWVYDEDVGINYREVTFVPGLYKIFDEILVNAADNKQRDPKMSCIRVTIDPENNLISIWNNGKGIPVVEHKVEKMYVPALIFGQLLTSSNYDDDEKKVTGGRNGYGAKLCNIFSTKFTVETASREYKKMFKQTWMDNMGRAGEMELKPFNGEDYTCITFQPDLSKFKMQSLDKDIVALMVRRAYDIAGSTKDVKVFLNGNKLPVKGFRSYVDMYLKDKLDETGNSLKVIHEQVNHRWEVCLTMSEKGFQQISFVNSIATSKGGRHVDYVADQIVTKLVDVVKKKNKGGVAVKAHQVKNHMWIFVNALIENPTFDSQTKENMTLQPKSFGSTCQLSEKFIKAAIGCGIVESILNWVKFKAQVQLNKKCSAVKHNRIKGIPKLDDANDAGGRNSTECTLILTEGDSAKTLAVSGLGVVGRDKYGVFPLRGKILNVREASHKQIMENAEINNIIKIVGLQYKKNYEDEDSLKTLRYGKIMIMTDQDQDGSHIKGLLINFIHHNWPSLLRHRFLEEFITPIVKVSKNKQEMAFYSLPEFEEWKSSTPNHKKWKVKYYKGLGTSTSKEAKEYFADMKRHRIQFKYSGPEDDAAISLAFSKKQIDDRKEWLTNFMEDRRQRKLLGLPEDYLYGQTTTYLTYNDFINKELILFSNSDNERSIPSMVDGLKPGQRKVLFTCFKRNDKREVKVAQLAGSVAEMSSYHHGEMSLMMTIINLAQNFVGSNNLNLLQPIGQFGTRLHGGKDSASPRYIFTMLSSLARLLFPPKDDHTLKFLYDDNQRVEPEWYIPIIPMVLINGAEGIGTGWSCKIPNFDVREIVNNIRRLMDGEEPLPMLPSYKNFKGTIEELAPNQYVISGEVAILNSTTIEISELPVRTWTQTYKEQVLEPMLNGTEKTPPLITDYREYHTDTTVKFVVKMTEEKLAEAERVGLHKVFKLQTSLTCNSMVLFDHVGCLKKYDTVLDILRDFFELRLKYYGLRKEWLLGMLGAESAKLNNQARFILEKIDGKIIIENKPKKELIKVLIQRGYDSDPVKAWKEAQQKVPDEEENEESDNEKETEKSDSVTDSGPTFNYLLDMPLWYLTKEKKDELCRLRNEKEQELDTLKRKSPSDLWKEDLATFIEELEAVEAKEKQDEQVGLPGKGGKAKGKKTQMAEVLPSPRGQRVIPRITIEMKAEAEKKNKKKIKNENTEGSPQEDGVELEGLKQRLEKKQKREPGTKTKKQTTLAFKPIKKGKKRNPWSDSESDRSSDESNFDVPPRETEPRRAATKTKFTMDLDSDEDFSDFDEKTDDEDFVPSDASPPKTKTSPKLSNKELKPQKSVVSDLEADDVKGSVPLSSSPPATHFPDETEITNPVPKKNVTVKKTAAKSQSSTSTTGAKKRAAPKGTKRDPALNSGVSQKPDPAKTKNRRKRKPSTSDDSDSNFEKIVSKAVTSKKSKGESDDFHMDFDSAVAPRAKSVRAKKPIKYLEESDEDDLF
# Method in brief: (§2)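 200 ng supercoiled pBR322 with 1 unit human topo IIα, incubated 30 min at 30 °C in 10 mM Tris-HCl pH 7.9, 50 mM NaCl, 5 mM MgCl2, 1 mM EDTA, 1 mM ATP, BSA. Stopped with EDTA. Run on 1% agarose in TAE at 25 V for 4 h, stained with ethidium bromide, supercoiled band quantified under UV. Three experiments in triplicate.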
# [2] = biological target: T1, DNA topoisomerase 1 (Homo sapiens) (UniProt P11387); experiment: Inhibition of human recombinant DNA topoisomerase 1 assessed as inhibition of supercoiled pBR322 DNA relaxation at 100 uM after 30 mins by gel electrophoresis
# T1 sequence (whole entry): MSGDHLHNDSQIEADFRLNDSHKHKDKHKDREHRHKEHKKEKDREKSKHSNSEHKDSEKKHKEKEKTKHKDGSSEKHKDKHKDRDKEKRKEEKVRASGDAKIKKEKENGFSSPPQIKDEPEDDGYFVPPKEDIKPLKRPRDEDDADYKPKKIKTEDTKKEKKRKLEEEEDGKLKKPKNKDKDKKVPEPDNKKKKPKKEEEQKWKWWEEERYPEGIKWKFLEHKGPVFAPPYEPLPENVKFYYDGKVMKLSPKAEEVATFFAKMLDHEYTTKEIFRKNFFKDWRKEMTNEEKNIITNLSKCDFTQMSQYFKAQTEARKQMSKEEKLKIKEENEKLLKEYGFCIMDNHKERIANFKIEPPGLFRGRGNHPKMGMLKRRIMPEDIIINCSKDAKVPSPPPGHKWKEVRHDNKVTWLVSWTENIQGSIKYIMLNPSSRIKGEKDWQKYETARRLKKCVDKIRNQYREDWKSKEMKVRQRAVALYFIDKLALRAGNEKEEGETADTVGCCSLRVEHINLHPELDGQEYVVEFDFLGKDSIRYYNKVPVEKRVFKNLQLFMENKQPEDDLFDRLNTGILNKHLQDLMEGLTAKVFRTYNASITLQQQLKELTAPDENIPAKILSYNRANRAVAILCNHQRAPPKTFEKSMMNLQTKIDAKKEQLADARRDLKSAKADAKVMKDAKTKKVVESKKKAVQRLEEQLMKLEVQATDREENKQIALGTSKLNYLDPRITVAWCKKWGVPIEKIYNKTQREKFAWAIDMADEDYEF
# Method in brief: (§3)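 100 ng pBR322 with 0.4 units recombinant human topo I, incubated 30 min at 37 °C in 10 mM Tris-HCl pH 7.9, 150 mM NaCl, 0.1% BSA, 1 mM spermidine, 5% glycerol. Stopped with sarcosyl stop solution. Run on 1% agarose in TAE at 15 V for 7 h, stained with ethidium bromide, bands quantified under UV. Three experiments in triplicate.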
# [3] = biological target: DNA topoisomerase 2-alpha (Homo sapiens) (UniProt P11388); experiment: Inhibition of human DNA topoisomerase 2 alpha assessed as inhibition of supercoiled pBR322 DNA relaxation at 20 uM after 30 mins by gel electrophoresis; method in brief: as §2
# [4] = biological target: T1, DNA topoisomerase 1 (Homo sapiens); experiment: Inhibition of human recombinant DNA topoisomerase 1 assessed as inhibition of supercoiled pBR322 DNA relaxation at 20 uM after 30 mins by gel electrophoresis; method in brief: as §3
inhibition [1] [%],inhibition [2] [%],inhibition [3] [%],inhibition [4] [%],Structure (SMILES),IC50 (HL-60) [µM],IC50 (HCT-15) [µM],IC50 (DU-145) [µM],IC50 (HeLa) [µM],IC50 (MDA-MB-231) [µM]
10.5,1.9,,,c1ccc(-c2cc(-c3ccoc3)c3c(n2)-c2ccccc2OC3)cc1,6.6,31.1,> 50,39.6,10
14,0,,,c1ccc(-c2cc(-c3cccnc3)c3c(n2)-c2ccccc2OC3)cc1,,,,,
23.4,4.4,,,c1ccc(-c2cc(-c3ccco3)c3c(n2)-c2ccccc2OC3)nc1,18.6,> 50,22.9,> 50,3.3
7.5,5.5,,,c1ccc(-c2cc(-c3cccs3)nc3c2COc2ccccc2-3)cc1,,,,,
,,22.3,,COc1cc([C@@H]2c3cc4c(cc3[C@@H](O[C@@H]3O[C@@H]5CO[C@@H](C)O[C@H]5[C@H](O)[C@H]3O)[C@H]3COC(=O)[C@H]23)OCO4)cc(OC)c1O [ETOPOSIDE],,,,,0.7
8.5,1.8,,,c1ccc(-c2cc(-c3cccs3)nc3c2COc2ccccc2-3)nc1,,,,,
,,,,CC[C@@]1(O)C(=O)OCc2c1cc1n(c2=O)Cc2cc3ccccc3nc2-1 [CAMPTOTHECIN],,,,,0.3
2,11.5,,,c1ccc(-c2cc(-c3ccco3)nc3c2COc2ccccc2-3)nc1,,,,,
28.4,4.9,,,c1ccc(-c2cc(-c3ccco3)nc3c2COc2ccccc2-3)cc1,1.4,0.4,0.1,2.3,0.2
17.6,3.7,,,c1ccc(-c2cc(-c3ccsc3)c3c(n2)-c2ccccc2OC3)cc1,> 50,> 50,> 50,> 50,11.9
,,,,COc1cccc2c1C(=O)c1c(O)c3c(c(O)c1C2=O)C[C@@](O)(C(=O)CO)C[C@@H]3O[C@H]1C[C@H](N)[C@H](O)[C@H](C)O1 [DOXORUBICIN],,,,,0.4
15.4,0,,,c1ccc(-c2cc(-c3ccccc3)c3c(n2)-c2ccccc2OC3)cc1,18.8,5.1,6.9,14.2,1.8
8.4,0,,,c1csc(-c2cc(-c3ccoc3)c3c(n2)-c2ccccc2OC3)c1,,,,,
11.6,46.4,,22.9,c1coc(-c2cc(-c3ccco3)c3c(n2)-c2ccccc2OC3)c1,3.4,0.6,0.9,1.3,0.6
11.5,0,,,c1ccc(-c2cc(-c3ccco3)c3c(n2)-c2ccccc2OC3)cc1,7.3,12.3,18.6,1.4,11.6
10.7,0.6,,,c1ccc(-c2cc(-c3ccccn3)c3c(n2)-c2ccccc2OC3)nc1,0.2,23.1,> 50,> 50,4.7
14.1,9.2,,,c1coc(-c2cc(-c3cccs3)nc3c2COc2ccccc2-3)c1,,,,,
25.3,3.3,3.2,,c1ccc(-c2cc(-c3ccsc3)nc3c2COc2ccccc2-3)nc1,> 50,8.3,5,> 50,25.8
10.8,0,,,c1ccc(-c2cc(-c3cccs3)c3c(n2)-c2ccccc2OC3)cc1,> 50,1.2,2.6,16,3.9
7.2,3.1,,,c1ccc(-c2cc(-c3ccccn3)nc3c2COc2ccccc2-3)cc1,14.5,15.6,7.6,5,11.1
6.8,0,,,c1coc(-c2cc(-c3cccs3)c3c(n2)-c2ccccc2OC3)c1,,,,,
19.4,48.2,,4.1,c1ccc(-c2cc(-c3cccs3)c3c(n2)-c2ccccc2OC3)nc1,13.7,14,13.1,6.2,2.4
5.6,41.6,,15.5,c1cncc(-c2cc(-c3ccco3)nc3c2COc2ccccc2-3)c1,1.8,0.6,4.6,2.2,1.1
7.9,0.7,,,c1csc(-c2cc(-c3cccs3)c3c(n2)-c2ccccc2OC3)c1,,,,,
8.7,2.6,,,c1ccc(-c2cc(-c3cccnc3)c3c(n2)-c2ccccc2OC3)nc1,> 50,3.3,4.4,1.3,7.2
8.7,0,,,c1ccc(-c2cc(-c3ccccn3)c3c(n2)-c2ccccc2OC3)cc1,> 50,12.1,1.9,2.8,1.9

# Source: ChEMBL document CHEMBL1806416, “Synthesis of 2,4-diaryl chromenopyridines and evaluation of their topoisomerase I and II inhibitory activity, cytotoxicity, and structure-activity relationship” (Eur J Med Chem, 2011)
